According to ChEMBL document CHEMBL1139365, “Inhibition of MDR1 activity in vitro by a novel class of diltiazem analogues: toward new candidates” (J Med Chem, 2009):
Activity calls are given as the source filed them. The rule behind the calls is not given here.

Columns and labels:
A2780 [1] = experiment: Antiproliferative activity against human A2780 cells at 10 uM after 3 days by MTT assay; assay type: functional; conditions: A2780, 72 h
A2780 [2] = experiment: Antiproliferative activity against human A2780 cells after 3 days by MTT assay; assay type: functional, cell-based; conditions: for IC50: Homo sapiens, A2780, 72 h
In short: (§1)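 Cells plated 6–8 h in 96-well plates. Compound alone, in duplicate at ≥5 concentrations (3-fold serial dilutions, top 100 μM), with final DMSO […] after predilution in FCS. After 3 days, MTT 4 h at 37 °C, formazan dissolved in DMSO, A540. IC50 taken from single dose–response curves; 3–4 experiments. A2780/DX3 kept doxorubicin-free 2–3 days beforehand.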

[3] = Antiproliferative activity against human A2780/DX3 cells after 3 days by MTT assay; assay type: functional, cell-based; conditions: for IC50: Homo sapiens, A2780/DX3, 72 h; in short: as §1
A2780 ADR [4] = experiment: Reversal of P-gp 170-mediated multidrug resistance in human A2780/DX3 cells assessed as reduction in doxorubicin IC50 at IC5 pretreated for 6 hrs before doxorubicin administration measured after 3 days by MTT assay; assay type: cell-based; parameters: scale not given: the % may be the effect or the level left
In short: (§2)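 A2780/DX3 cells went into medium holding the modulator at its MTT-derived 0% or 5% growth-inhibition concentration. Doxorubicin (30–0.048 μM serial dilutions, modulator kept constant) was added 6 h later. MTT (2 mg/mL) was added after 3 days for 4 h at 37 °C, formazan dissolved in DMSO, A540 read. IC50 came from dose–response curves, repeated 4–6 times. % reduction is versus doxorubicin alone in the same experiment. Kruskal–Wallis/Mann–Whitney tests.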

A2780 ADR [5] = experiment: Reversal of P-gp 170-mediated multidrug resistance in human A2780/DX3 cells assessed as reduction in doxorubicin IC50 at IC0 pretreated for 6 hrs before doxorubicin administration measured after 3 days by MTT assay; assay type: cell-based; parameters: scale not given: the % may be the effect or the level left; in short: as §2
A2780 ADR [6] = experiment: Reversal of P-gp 170-mediated multidrug resistance in human A2780/DX3 cells assessed as increase in intracellular doxorubicin accumulation at 5 times IC5 pretreated for 2 hrs before doxorubicin administration measured after 2 hrs by flow cytometry; assay type: cell-based
In short: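 A2780/DX3 cells (kept in 0.1 μM doxorubicin, drug withdrawn 2–3 days before use) seeded in flasks, grown 24 h to 75–85% confluence. Modulator given at five times the 5%-growth-inhibition concentration for 2 h, then 10 μM doxorubicin for 2 h more. Cells trypsinized, fixed in 3.7% paraformaldehyde/2% sucrose in PBS. Flow cytometry, 488 nm excitation, 575 nm bandpass. Read-out is MFI, with % increase taken from the MFI ratio to doxorubicin alone.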

[7] = Antiproliferative activity against human A2780/DX3 cells at 6.2 uM after 3 days by MTT assay; assay type: functional; conditions: A2780/DX3, 72 h
A2780 [8] = experiment: Antiproliferative activity against human A2780 cells at 13.1 uM after 3 days by MTT assay; assay type: functional; conditions: A2780, 72 h
[9] = Antiproliferative activity against human A2780/DX3 cells at 3.0 uM after 3 days by MTT assay; assay type: functional; conditions: A2780/DX3, 72 h
A2780 [10] = experiment: Antiproliferative activity against human A2780 cells at 0.6 uM after 3 days by MTT assay; assay type: functional; conditions: A2780, 72 h
A2780 ADR [11] = experiment: Reversal of P-gp 170-mediated multidrug resistance in human A2780/DX3 cells assessed as increase in intracellular doxorubicin accumulation at 5 times IC5 pretreated for 2 hrs before doxorubicin administration measured after 2 hrs by epifluorescent microscopic analysis; assay type: cell-based
In short: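 A2780/DX3 cells on chamber slides at 75–85% confluence, pretreated 2 h with compound at five times the concentration giving 5% growth inhibition. Doxorubicin 10 μM then added for 2 h. Cells washed in cold PBS, fixed in 3.7% paraformaldehyde/2% sucrose, mounted and imaged by epifluorescence at 20X. Untreated and compound-only controls included.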

[12] = Down regulation of P-gp 170 expression in human A2780/DX3 cells after 72 hrs by flow cytometry; assay type: functional, cell-based
In short: (§3)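 Cells exposed 72 h to compound at concentrations giving 5% or 0% growth inhibition. Then washed in PBS/2% FCS; 2.5 × 10^5 cells stained at 4 °C with anti-Pgp MM4.17 monoclonal, then FITC goat anti-mouse IgG, and analysed by flow cytometry.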

A2780 [13] = experiment: Down regulation of P-gp 170 expression in human A2780 cells after 72 hrs by flow cytometry; assay type: functional, cell-based; in short: as §3
[14] = Antiproliferative activity against human A2780/DX3 cells at 1.2 uM after 3 days by MTT assay; assay type: functional; conditions: A2780/DX3, 72 h
A2780 [15] = experiment: Antiproliferative activity against human A2780 cells at 0.20 uM after 3 days by MTT assay; assay type: functional; conditions: A2780, 72 h
[16] = Antiproliferative activity against human A2780/DX3 cells at 15.6 uM after 3 days by MTT assay; assay type: functional; conditions: A2780/DX3, 72 h
A2780 [17] = experiment: Antiproliferative activity against human A2780 cells at 1.2 uM after 3 days by MTT assay; assay type: functional; conditions: A2780, 72 h
[18] = Antiproliferative activity against human A2780/DX3 cells at 1.0 uM after 3 days by MTT assay; assay type: functional; conditions: A2780/DX3, 72 h
A2780 [19] = experiment: Antiproliferative activity against human A2780 cells at 1.97 uM after 3 days by MTT assay; assay type: functional; conditions: A2780, 72 h
[20] = Antiproliferative activity against human A2780/DX3 cells at 0.84 uM after 3 days by MTT assay; assay type: functional; conditions: A2780/DX3, 72 h
A2780 [21] = experiment: Antiproliferative activity against human A2780 cells at 15.4 uM after 3 days by MTT assay; assay type: functional; conditions: A2780, 72 h
[22] = Antiproliferative activity against human A2780/DX3 cells at 2.25 uM after 3 days by MTT assay; assay type: functional; conditions: A2780/DX3, 72 h
A2780 [23] = experiment: Antiproliferative activity against human A2780 cells at 5.3 uM after 3 days by MTT assay; assay type: functional; conditions: A2780, 72 h
[24] = Antiproliferative activity against human A2780/DX3 cells at 1.9 uM after 3 days by MTT assay; assay type: functional; conditions: A2780/DX3, 72 h
A2780 [25] = experiment: Antiproliferative activity against human A2780 cells at 1.3 uM after 3 days by MTT assay; assay type: functional; conditions: A2780, 72 h
[26] = Blockade of L-type calcium channel
[27] = Antiproliferative activity against human A2780/DX3 cells at 2.2 uM after 3 days by MTT assay; assay type: functional; conditions: A2780/DX3, 72 h

CC1=CSC(O)(c2ccccc2)c2noc(=O)n21 (configuration not stated)
inhibition at 10 µM (A2780 [1]): 0% | IC5 (A2780 [2]): 100 µM | IC50 (A2780 [2]): > 100 µM | IC5 [3]: 49.4 µM | IC50 [3]: > 100 µM | Activity (A2780 ADR [4]): -2% | Activity (A2780 ADR [5]): -16% | Activity (A2780 ADR [6]): < 48% | inhibition at 6.2 µM [7]: 0%

COC1(c2ccc(Cl)cc2)SC=C(C)n2c1noc2=O (configuration not stated)
inhibition at 13.1 µM (A2780 [8]): 0% | IC5 (A2780 [2]): 28.4 µM | IC50 (A2780 [2]): 166 µM | IC5 [3]: 11.7 µM | IC50 [3]: 113 µM | Activity (A2780 ADR [6]): < 48% | inhibition at 3 µM [9]: 0%

O=c1onc2n1C=CSC2(O)c1ccccc1 (configuration not stated)
inhibition at 0.6 µM (A2780 [10]): 0% | IC5 (A2780 [2]): 4.4 µM | IC50 (A2780 [2]): > 100 µM | IC5 [3]: 32.1 µM | IC50 [3]: > 100 µM | Activity (A2780 ADR [4]): -18% | Activity (A2780 ADR [5]): -36% | Activity (A2780 ADR [6]): inactive | Activity (A2780 ADR [11]): inactive | Activity [12]: inactive | Activity (A2780 [13]): inactive | inhibition at 1.2 µM [14]: 0%

CCCCCOC1(c2ccc(Br)cc2)SC=C(C)n2c1noc2=O (configuration not stated)
IC5 (A2780 [2]): 2.6 µM | IC50 (A2780 [2]): 108 µM | IC5 [3]: 41.8 µM | IC50 [3]: > 100 µM | Activity (A2780 ADR [4]): -43% | Activity (A2780 ADR [5]): -31% | Activity (A2780 ADR [6]): 52% | Activity [12]: inactive | Activity (A2780 [13]): inactive | inhibition at 0.2 µM (A2780 [15]): 0% | inhibition at 15.6 µM [16]: 0%

CCCCOC1(c2ccc(Br)cc2)SC=C(C)n2c1noc2=O (configuration not stated)
IC5 (A2780 [2]): 7.7 µM | IC50 (A2780 [2]): 82 µM | IC5 [3]: 3.2 µM | IC50 [3]: 78 µM | Activity (A2780 ADR [4]): 3% | Activity (A2780 ADR [5]): 3% | Activity (A2780 ADR [6]): < 48% | inhibition at 1.2 µM (A2780 [17]): 0% | inhibition at 1 µM [18]: 0%

CC1=CSC(O)(c2cccc(Cl)c2)c2noc(=O)n21 (configuration not stated)
inhibition at 1.97 µM (A2780 [19]): 0% | IC5 (A2780 [2]): 24.3 µM | IC50 (A2780 [2]): > 100 µM | IC5 [3]: 3.89 µM | IC50 [3]: > 100 µM | Activity (A2780 ADR [4]): 7% | Activity (A2780 ADR [5]): 7% | Activity (A2780 ADR [6]): < 48% | inhibition at 0.84 µM [20]: 0%

COc1ccc(C2(O)SC=C(C)n3c2noc3=O)cc1 (configuration not stated)
inhibition at 15.4 µM (A2780 [21]): 0% | IC5 (A2780 [2]): 40.1 µM | IC50 (A2780 [2]): > 100 µM | IC5 [3]: 26.7 µM | IC50 [3]: > 100 µM | Activity (A2780 ADR [4]): 12% | Activity (A2780 ADR [5]): 10% | Activity (A2780 ADR [6]): < 48% | inhibition at 2.25 µM [22]: 0%

CC1=CSC(O)(c2cccc(C(F)(F)F)c2)c2noc(=O)n21 (configuration not stated)
inhibition at 5.3 µM (A2780 [23]): 0% | IC5 (A2780 [2]): 18.3 µM | IC50 (A2780 [2]): 60 µM | IC5 [3]: 12.6 µM | IC50 [3]: 71 µM | Activity (A2780 ADR [4]): -4% | Activity (A2780 ADR [5]): -22% | Activity (A2780 ADR [6]): < 48% | inhibition at 1.9 µM [24]: 0%

COc1ccc([C@@H]2Sc3ccccc3N(CCN(C)C)C(=O)[C@@H]2OC(C)=O)cc1 [DILTIAZEM]
inhibition at 1.3 µM (A2780 [25]): 0% | EC50 [26]: 0.79 µM | IC5 (A2780 [2]): 2.8 µM | IC50 (A2780 [2]): 163 µM | IC5 [3]: 20.6 µM | IC50 [3]: > 100 µM | Activity (A2780 ADR [4]): -84% | Activity (A2780 ADR [5]): -72% | Activity (A2780 ADR [6]): 699% | Activity [12]: inactive | Activity (A2780 [13]): inactive | inhibition at 2.2 µM [27]: 0%
